Fewer inactive variants are shown than the library holds.
B1: tRNA (parent)
chain: GUUCCGUUGGCGUAAUGGUAACGCGUCUCCCUCCUAAGGAGAAGACUGCGGGUUCGAGUCCCGUACGGAACG

Variants of: B1
Assay: yeast fitness relative to wild type (ratio to wild type); higher = fitter; tRNA-Arg(CCU), competitive growth, 37 C, YPD
Summary of the method: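 Genotype frequency changes were the basis for Darwinian fitness relative to wild type. The frequencies came from 100-nucleotide paired-end sequencing of gene amplicons from the start population and each end population of pooled yeast strains with tRNA-Arg(CCU) gene variants at the native locus. Competition ran in YPD at 37°C for 24 hours in six replicates, genotypes needed ≥ 100 starting reads, and estimates < 0.5 were set to 0.5.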

U35A C60A A65U A70G and C34A C60G A70C cannot be ordered by yeast fitness: no more than 0.5 for the first, no more than 0.5 for the second.

Going from C34A A42U A45G to C34A U59G, the yeast fitness rises from no more than 0.5 to 0.745.

First: C34G C49G U54A A57C G68A
Second: C34G A45U U53G A57G
The yeast fitness of the first is lower: no more than 0.5 for the first, 0.569 for the second.

Compared with C34G C62A G63A, C33U U47A is higher in yeast fitness: no more than 0.5 for the first, 0.829 for the second.

Going from C34U A36C C46G to C34G C60U C61U, the yeast fitness rises from no more than 0.5 to 0.545.

Compared with C34U A57G, C34U A57U is lower in yeast fitness: 0.737 for the first, no more than 0.5 for the second.

C34U C60G A69G and C34G G63A G67A cannot be ordered by yeast fitness: no more than 0.5 for the first, no more than 0.5 for the second.

First: U35C A45U C49A
Second: C34A G52C G63C
The yeast fitness of the first is lower: 0.594 for the first, 0.681 for the second.

C34G A40C A43U and C34A G52A C61G G63A cannot be ordered by yeast fitness: no more than 0.5 for the first, no more than 0.5 for the second.

First: C34U A40C A42C G48A
Second: U35A A45C
The yeast fitness of the first is lower: no more than 0.5 for the first, 0.576 for the second.

First: C34G A42G C62U
Second: C34U C49U A69U
The yeast fitness of the first is lower: 0.589 for the first, 0.607 for the second.

Going from C34A G41C to U35A C60G C62G G68A, the yeast fitness falls from 0.757 to no more than 0.5.

Going from C33U C46U G68C to C34G A36G A57U, the yeast fitness falls from 0.615 to no more than 0.5.

Compared with C34U G44C U47G, U35C A36U G38A C46A U54C is lower in yeast fitness: 0.659 for the first, no more than 0.5 for the second.

Compared with C34A A57U G67C, C34A U53C is lower in yeast fitness: 0.605 for the first, 0.559 for the second.

First: C34A U53A
Second: C34U C46U U64A
The yeast fitness of the first is lower: 0.541 for the first, 0.642 for the second.

First: C34G G41A A42C G67C
Second: C34G A40C G44A
The yeast fitness of the first is higher: 0.597 for the first, no more than 0.5 for the second.

Compared with C34U G38A G56A, C33U G44C C49U is lower in yeast fitness: 0.611 for the first, 0.531 for the second.

Compared with C34A G68U, C34A G68C is higher in yeast fitness: 0.647 for the first, 0.841 for the second.

Compared with C34U G39C A69U, U35A A40U A57U is higher in yeast fitness: no more than 0.5 for the first, 0.625 for the second.

Going from U35C A43U to U35C A43C, the yeast fitness falls from 0.971 to 0.927.

Going from U35C A43G to U35A A45C G56A, the yeast fitness falls from 0.783 to 0.636.

Compared with C33U C49G G52C, U35A G52A is higher in yeast fitness: 0.501 for the first, 0.532 for the second.

Going from C34A A65U to C34G A42G A43U, the yeast fitness falls from 0.736 to 0.635.

Compared with C34G C62G, C34U U35C A40C is lower in yeast fitness: 0.559 for the first, no more than 0.5 for the second.

First: C34U A37U C66U
Second: C34G C66A A69C
The yeast fitness of the first is lower: no more than 0.5 for the first, 0.599 for the second.

First: C33U G39A A57G C66U
Second: C34U A69U
The yeast fitness of the first is lower: 0.557 for the first, 0.667 for the second.

U35A C61G and C34A C55G G58A U64C A65C cannot be ordered by yeast fitness: no more than 0.5 for the first, no more than 0.5 for the second.

Compared with C34U G48A C49G, C34U G44A A65G is lower in yeast fitness: 0.563 for the first, no more than 0.5 for the second.

Compared with C33U C34U G38A G51A C55A A65U, U35A A65G is higher in yeast fitness: 0.566 for the first, 0.751 for the second.

C34A A36C C61U U64A and U35C A43U U47A cannot be ordered by yeast fitness: no more than 0.5 for the first, no more than 0.5 for the second.

First: C34G A42C G51C
Second: U35C A40C
The yeast fitness of the first is lower: 0.525 for the first, 0.795 for the second.

Going from U35C A40G to C34A G39C, the yeast fitness rises from 0.711 to 0.792.

C33U C34A G38C G52A and C34U A36U G52C A69U cannot be ordered by yeast fitness: no more than 0.5 for the first, no more than 0.5 for the second.

First: U35A A43G
Second: C34U G52C A70U
The yeast fitness of the first is higher: 0.624 for the first, no more than 0.5 for the second.

Compared with C34G A36U G58A, C34U C46U A69G A70U is lower in yeast fitness: 0.605 for the first, no more than 0.5 for the second.

C33U C61U A69G and C34A A37C G67C A69G cannot be ordered by yeast fitness: no more than 0.5 for the first, no more than 0.5 for the second.

First: C34A A37C
Second: C34A A43C G67A
The yeast fitness of the first is higher: 0.713 for the first, 0.537 for the second.

Compared with C34G C49G C61U U64A, C34U A42C is higher in yeast fitness: no more than 0.5 for the first, 0.664 for the second.

Compared with C34U A42U, C34G C55U G63A is lower in yeast fitness: 0.74 for the first, no more than 0.5 for the second.

First: C34G A37C G56A
Second: C33U G50A G52C A65C
The yeast fitness of the first is lower: 0.527 for the first, 0.564 for the second.

C34U A37U G41A G50C and U35A A57C C62U cannot be ordered by yeast fitness: no more than 0.5 for the first, no more than 0.5 for the second.

Going from U35A U59C C62U C66U to C33U A70U, the yeast fitness rises from 0.645 to 0.902.

First: C34U G52C C55U G58A
Second: U35A A36U G39A
The yeast fitness of the first is lower: no more than 0.5 for the first, 0.567 for the second.

C34U G51C G58C and C34A A42U G68A cannot be ordered by yeast fitness: no more than 0.5 for the first, no more than 0.5 for the second.

Compared with C34G G56A, C34U C49U A65C is lower in yeast fitness: 0.639 for the first, 0.612 for the second.

Going from C34U G50A G56C to C34A A40C A42U, the yeast fitness falls from 0.662 to no more than 0.5.

Compared with U35A C46A C49G G52A, C34U A36G A57G is lower in yeast fitness: 0.572 for the first, no more than 0.5 for the second.

Compared with C34U G39C G50A, C34A G56C is lower in yeast fitness: 0.557 for the first, no more than 0.5 for the second.

C34U A40G C55G and C34G A57C G63A cannot be ordered by yeast fitness: no more than 0.5 for the first, no more than 0.5 for the second.

U35C A45G C62A and C34U G58C C62G G67A cannot be ordered by yeast fitness: no more than 0.5 for the first, no more than 0.5 for the second.

Going from U35A A42U A43U U59G to C34U C61G A65C C66G, the yeast fitness falls from 0.541 to no more than 0.5.

Going from C34A U47G C49G C60G to U35C A42C G50A, the yeast fitness falls from 0.571 to no more than 0.5.

Compared with C34U C46G G58C C60U C66G, C34G G52C A70U is higher in yeast fitness: no more than 0.5 for the first, 0.542 for the second.

Going from C34U G50C to C33U G48A, the yeast fitness rises from 0.528 to 0.678.

First: C33U U54C G58A
Second: C34A A40C U54C C66U
The yeast fitness of the first is higher: 0.643 for the first, 0.623 for the second.

Going from C34U G39C to C34A A42U C61G A65U, the yeast fitness falls from 0.571 to no more than 0.5.

C34A A45G A57U C66U and U35A A42C C46U C66U G67C cannot be ordered by yeast fitness: no more than 0.5 for the first, no more than 0.5 for the second.

Going from C34U A40U C61G to C33U G44C, the yeast fitness rises from no more than 0.5 to 0.601.

Compared with C33U U35A, C33U U35C is higher in yeast fitness: no more than 0.5 for the first, 0.579 for the second.

C34U A40G U54C A57G and C34G G48C G67A cannot be ordered by yeast fitness: no more than 0.5 for the first, no more than 0.5 for the second.

Compared with C33U C34A, C34G A40U A43C C46A G63C is lower in yeast fitness: 0.574 for the first, no more than 0.5 for the second.

First: C34U A40G A69U
Second: U35C A43C C55G A65U
The yeast fitness of the first is higher: 0.574 for the first, no more than 0.5 for the second.

Compared with C34A A37C C49A, C34U C49A G56C C62A A65C is lower in yeast fitness: 0.522 for the first, 0.519 for the second.

Compared with U35A U54C C61G, C34G A36C A70C is lower in yeast fitness: 0.645 for the first, no more than 0.5 for the second.

Compared with C34G C46A C62U, C34G C49U is higher in yeast fitness: 0.541 for the first, 0.708 for the second.

Going from C34A A43U A70U to C33U C34A U53G U54A, the yeast fitness falls from 0.607 to 0.588.

Compared with C34U C49G G52C C55U C62G, U35C C46A C49A is lower in yeast fitness: 0.75 for the first, no more than 0.5 for the second.

Compared with C34G C49G G68C, C34G A40U U47A G67C is lower in yeast fitness: 0.629 for the first, no more than 0.5 for the second.

Going from C34U A37G C46U C61A to C34U U35C, the yeast fitness rises from 0.589 to 0.607.

Going from C34G G38A to C34G G38C, the yeast fitness falls from 0.624 to 0.587.

Going from C33U G56A G58C to C34A C46U A65C, the yeast fitness falls from 0.589 to 0.569.

C34G G41A A42C C66U and C34U G50A U59C C62A U64A cannot be ordered by yeast fitness: no more than 0.5 for the first, no more than 0.5 for the second.

First: U35C C55U C62A
Second: C33U G41A C49U C61G
The yeast fitness of the first is higher: 0.527 for the first, no more than 0.5 for the second.

Compared with C34G C55G U59C C60U G67U A70C, C34U A36C A70C is higher in yeast fitness: no more than 0.5 for the first, 0.594 for the second.

Compared with C34U C60U, U35A A42C is higher in yeast fitness: 0.563 for the first, 0.643 for the second.

C34A A40C C61A and C34U A42U C66U cannot be ordered by yeast fitness: no more than 0.5 for the first, no more than 0.5 for the second.

Going from C34U G56A to C34A C49U C61G, the yeast fitness falls from 0.798 to no more than 0.5.

C33U U47A G63A and C34U A36G C55A cannot be ordered by yeast fitness: no more than 0.5 for the first, no more than 0.5 for the second.

Compared with C34A G50C G51A C61G, C34G G39A is higher in yeast fitness: no more than 0.5 for the first, 0.703 for the second.

Compared with C34G G39C, C34G U35C is higher in yeast fitness: 0.58 for the first, 0.613 for the second.

Going from C34G C49G C61U A70C to C33U C61U C66G, the yeast fitness rises from no more than 0.5 to 0.543.

First: C34G U53G
Second: C34G U59C
The yeast fitness of the first is lower: no more than 0.5 for the first, 0.602 for the second.

In the case of C34A C60G G68A, the yeast fitness is reported as 0.688.

Reference: the RNAGym collection of RNA variant scans (doi:10.1126/science.aae0568)
